Measurements: ChEMBL document CHEMBL2434891, “Design, synthesis, and in vitro cancer cell growth inhibition evaluation and antimalarial testing of trioxanes installed in cyclic 2-enoate substructures” (Eur J Med Chem, 2013)
pIC50: −log10 of the molar value.

Legend:
[1] = test system: PC-3; assay: Cytotoxicity against human PC3 cells after 72 hrs by SRB assay; format: functional; details: PC-3, 72 h
[2] = test system: MKN-74; assay: Cytotoxicity against human MKN74 cells after 72 hrs by SRB assay; format: functional; details: MKN-74, 72 h
[3] = test system: DU-145; assay: Cytotoxicity against human DU145 cells after 72 hrs by SRB assay; format: functional; details: DU-145, 72 h
[4] = test system: MKN-45; assay: Cytotoxicity against human MKN45 cells after 72 hrs by SRB assay; format: functional; details: MKN-45, 72 h
[5] = Cytotoxicity against human MKN1 cells after 72 hrs by SRB assay; format: functional; details: MKN-1, 72 h
[6] = test system: MKN-7; assay: Cytotoxicity against human MKN7 cells after 72 hrs by SRB assay; format: functional; details: MKN-7, 72 h
[7] = Cytotoxicity against human RXF631L cells after 72 hrs by SRB assay; format: functional; details: RXF 631, 72 h
[8] = test system: ACHN; assay: Cytotoxicity against human ACHN cells after 72 hrs by SRB assay; format: functional
[9] = test system: OVCAR-8; assay: Cytotoxicity against human OVCAR8 cells after 72 hrs by SRB assay; format: functional; details: OVCAR-8, 72 h
[10] = test system: OVCAR-5; assay: Cytotoxicity against human OVCAR5 cells after 72 hrs by SRB assay; format: functional; details: OVCAR-5, 72 h
[11] = test system: LOX IMVI; assay: Cytotoxicity against human LOXIMVI cells after 72 hrs by SRB assay; format: functional
[12] = test system: OVCAR-3; assay: Cytotoxicity against human OVCAR3 cells after 72 hrs by SRB assay; format: functional; details: OVCAR-3, 72 h
[13] = test system: DMS-114; assay: Cytotoxicity against human DMS114 cells after 72 hrs by SRB assay; format: functional; details: DMS-114, 72 h
[14] = test system: A549; assay: Cytotoxicity against human A549 cells after 72 hrs by SRB assay; format: functional, cell-based; details: A549, 72 h
How it was run: (§1)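 Adherent cells grown at 37 °C and 5% CO2. Seeded at 1×10^4/well 24 h before dosing, then 72 h at 10–0.01 µg/mL final. Fixed with cold 50% TCA, stained with 0.4% SRB, dye extracted in 10 mM Tris, read at 540 nm.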

[15] = test system: NCI-H460; assay: Cytotoxicity against human NCI-H460 cells after 72 hrs by SRB assay; format: functional; details: NCI-H460, 72 h
[16] = test system: NCI-H522; assay: Cytotoxicity against human NCI-H522 cells after 72 hrs by SRB assay; format: functional; details: NCI-H522, 72 h
[17] = test system: NCI-H23; assay: Cytotoxicity against human NCI-H23 cells after 72 hrs by SRB assay; format: functional; details: NCI-H23, 72 h
[18] = test system: HCT-116; assay: Cytotoxicity against human HCT116 cells after 72 hrs by SRB assay; format: functional, cell-based; details: HCT-116, 72 h; how it was run: as §1
[19] = test system: HT-29; assay: Cytotoxicity against human HT-29 cells after 72 hrs by SRB assay; format: functional; details: HT-29, 72 h
[20] = test system: KM12; assay: Cytotoxicity against human KM12 cells after 72 hrs by SRB assay; format: functional; details: KM12, 72 h
[21] = test system: SNB-78; assay: Cytotoxicity against human SNB78 cells after 72 hrs by SRB assay; format: functional; details: SNB-78, 72 h
[22] = test system: SF-295; assay: Cytotoxicity against human SF295 cells after 72 hrs by SRB assay; format: functional; details: SF-295, 72 h
[23] = test system: SF-539; assay: Cytotoxicity against human SF539 cells after 72 hrs by SRB assay; format: functional; details: SF-539, 72 h
[24] = test system: SF-268; assay: Cytotoxicity against human SF268 cells after 72 hrs by SRB assay; format: functional; details: SF-268, 72 h
[25] = Cytotoxicity against human BSY1 cells after 72 hrs by SRB assay; format: functional; details: BSY-1, 72 h
[26] = Cytotoxicity against human HBC5 cells after 72 hrs by SRB assay; format: functional; details: HBC5, 72 h
[27] = Cytotoxicity against human HBC4 cells after 72 hrs by SRB assay; format: functional; details: HBC4, 72 h
[28] = test system: MV4-11; assay: Antiproliferative activity against human MV4-11 cells after 72 hrs by MTT assay; format: functional, cell-based; details: MV4-11, 72 h
[29] = read-out: LC50 (the source's name)
[30] = read-out: pLC50 (the source's name) (converted)

COc1ccc(C2O[C@]34CC(c5cccc(Cl)c5)OC(=O)C3=C[C@@]2(C)OO4)cc1 (stereo partly drawn)
TGI [1]: 28 µM
GI50 ([1]; read-out: GI50): 15 µM
CC50 [1, 29]: 55 µM
GI50 ([1]; read-out: pGI50 (converted)): 13.2 µM
CC50 [1, 30]: 56.2 µM
TGI [2]: 44 µM
GI50 ([2]; read-out: GI50): 15 µM
CC50 [2, 29]: 100 µM
GI50 ([2]; read-out: pGI50 (converted)): 14.1 µM
CC50 [2, 30]: 95.5 µM
TGI [3]: 29 µM
GI50 ([3]; read-out: GI50): 15 µM
CC50 [3, 29]: 54 µM
GI50 ([3]; read-out: pGI50 (converted)): 16.6 µM
CC50 [3, 30]: 56.2 µM
TGI [4]: 31 µM
GI50 ([4]; read-out: GI50): 14 µM
CC50 [4, 29]: 68 µM
GI50 ([4]; read-out: pGI50 (converted)): 15.5 µM
CC50 [4, 30]: 57.5 µM
TGI [5]: 17 µM
GI50 ([5]; read-out: GI50): 4.5 µM
CC50 [5, 29]: 49 µM
GI50 ([5]; read-out: pGI50 (converted)): 2.09 µM
CC50 [5, 30]: 9.12 µM
TGI [6]: 31 µM
GI50 ([6]; read-out: GI50): 10 µM
CC50 [6, 29]: 97 µM
GI50 ([6]; read-out: pGI50 (converted)): 3.47 µM
CC50 [6, 30]: 89.1 µM
TGI [7]: 30 µM
GI50 ([7]; read-out: GI50): 16 µM
CC50 [7, 29]: 56 µM
GI50 ([7]; read-out: pGI50 (converted)): 16.6 µM
CC50 [7, 30]: 58.9 µM
TGI [8]: 29 µM
GI50 ([8]; read-out: GI50): 16 µM
CC50 [8, 29]: 55 µM
GI50 ([8]; read-out: pGI50 (converted)): 15.5 µM
CC50 [8, 30]: 56.2 µM
TGI [9]: 41 µM
GI50 ([9]; read-out: GI50): 12 µM
CC50 [9, 29]: 100 µM
GI50 ([9]; read-out: pGI50 (converted)): 9.33 µM
CC50 ([9]; read-out: pLC50 (converted)): > 100 µM
TGI [10]: 17 µM
GI50 ([10]; read-out: GI50): 5.3 µM
CC50 [10, 29]: 42 µM
GI50 ([10]; read-out: pGI50 (converted)): 2.75 µM
CC50 [10, 30]: 26.3 µM
TGI [11]: 12 µM
GI50 ([11]; read-out: GI50): 3.1 µM
CC50 [11, 29]: 60 µM
GI50 ([11]; read-out: pGI50 (converted)): 2.04 µM
CC50 [11, 30]: 7.59 µM
TGI [12]: 10 µM
GI50 ([12]; read-out: GI50): 3.4 µM
CC50 [12, 29]: 42 µM
GI50 ([12]; read-out: pGI50 (converted)): 2.45 µM
CC50 [12, 30]: 12.6 µM
TGI [13]: 36 µM
GI50 ([13]; read-out: GI50): 14 µM
CC50 [13, 29]: 92 µM
GI50 ([13]; read-out: pGI50 (converted)): 4.47 µM
CC50 [13, 30]: 95.5 µM
pIC50 [14]: 4.99
TGI [14]: 38 µM
GI50 ([14]; read-out: GI50): 18 µM
CC50 [14, 29]: 78 µM
GI50 ([14]; read-out: pGI50 (converted)): 17.8 µM
CC50 [14, 30]: 77.6 µM
TGI [15]: 38 µM
GI50 ([15]; read-out: GI50): 19 µM
CC50 [15, 29]: 77 µM
GI50 ([15]; read-out: pGI50 (converted)): 20 µM
CC50 [15, 30]: 81.3 µM
TGI [16]: 8.6 µM
GI50 ([16]; read-out: GI50): 2.7 µM
CC50 [16, 29]: 100 µM
GI50 ([16]; read-out: pGI50 (converted)): 2 µM
CC50 [16, 30]: 22.4 µM
TGI [17]: 40 µM
GI50 ([17]; read-out: GI50): 18 µM
CC50 [17, 29]: 93 µM
GI50 ([17]; read-out: pGI50 (converted)): 16.6 µM
CC50 [17, 30]: 79.4 µM
pIC50 [18]: 5.12
TGI [18]: 20 µM
GI50 ([18]; read-out: GI50): 4.1 µM
CC50 [18, 29]: 100 µM
GI50 ([18]; read-out: pGI50 (converted)): 3.39 µM
CC50 [18, 30]: 70.8 µM
TGI [19]: 48 µM
GI50 ([19]; read-out: GI50): 15 µM
CC50 [19, 29]: 100 µM
GI50 ([19]; read-out: pGI50 (converted)): 5.25 µM
CC50 ([19]; read-out: pLC50 (converted)): > 100 µM
TGI [20]: 51 µM
GI50 ([20]; read-out: GI50): 25 µM
CC50 [20, 29]: 100 µM
GI50 ([20]; read-out: pGI50 (converted)): 17.8 µM
CC50 [20, 30]: 85.1 µM
TGI [21]: 34 µM
GI50 ([21]; read-out: GI50): 14 µM
CC50 [21, 29]: 84 µM
GI50 ([21]; read-out: pGI50 (converted)): 12.6 µM
CC50 [21, 30]: 91.2 µM
TGI [22]: 33 µM
GI50 ([22]; read-out: GI50): 18 µM
CC50 [22, 29]: 62 µM
GI50 ([22]; read-out: pGI50 (converted)): 18.2 µM
CC50 [22, 30]: 60.3 µM
TGI [23]: 23 µM
GI50 ([23]; read-out: GI50): 8.4 µM
CC50 [23, 29]: 55 µM
GI50 ([23]; read-out: pGI50 (converted)): 2.75 µM
CC50 [23, 30]: 13.5 µM
TGI [24]: 41 µM
GI50 ([24]; read-out: GI50): 18 µM
CC50 [24, 29]: 94 µM
GI50 ([24]; read-out: pGI50 (converted)): 13.8 µM
CC50 [24, 30]: 91.2 µM
TGI [25]: 26 µM
GI50 ([25]; read-out: GI50): 12 µM
CC50 [25, 29]: 57 µM
GI50 ([25]; read-out: pGI50 (converted)): 5.01 µM
CC50 [25, 30]: 46.8 µM
TGI [26]: 8 µM
GI50 ([26]; read-out: GI50): 2.4 µM
CC50 [26, 29]: 44 µM
GI50 ([26]; read-out: pGI50 (converted)): 1.95 µM
CC50 [26, 30]: 8.71 µM
TGI [27]: 24 µM
GI50 ([27]; read-out: GI50): 11 µM
CC50 [27, 29]: 54 µM
GI50 ([27]; read-out: pGI50 (converted)): 3.72 µM
CC50 [27, 30]: 38 µM
pIC50 [28]: 6.26
